Measured values taken from ChEMBL document CHEMBL3286116, “Synthesis, biological evaluation and structure-activity correlation study of a series of imidazol-based compounds as Candida albicans inhibitors” (Eur J Med Chem, 2014).
In brackets after ≈: the same amount, converted by molar mass.

What was measured:
Assay type in all cases: functional
[1] = test system: Cryptococcus neoformans; test: Antifungal activity against Cryptococcus neoformans DSM 11959 after 72 hrs by CLSI broth microdilution method; details: DSM 11959, 72 h
How it was run: (§1)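 Cryptococcus neoformans tested by CLSI broth microdilution in RPMI 1640, with serial two-fold dilutions from DMSO stocks at 100× the top concentration, final 0.125–64. Inoculum was 1.0–1.5 × 10^3 cells mL−1 at 35 °C, with growth read at 72 h. MIC is the lowest concentration with ≥50% growth inhibition versus control. Median of five replicates, plus geometric mean.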

[2] = test system: Trichophyton mentagrophytes; test: Antifungal activity against Trichophyton mentagrophytes PMC 6503 after 72 hrs by CLSI broth microdilution method; details: PMC 6503, 72 h
How it was run: (§2)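 Dermatophytes tested by CLSI broth microdilution for filamentous fungi (M38-A2). Serial two-fold dilutions of DMSO-dissolved compound in RPMI 1640, final 0.125–64. Inoculum was 0.4–5 × 10^4 CFU mL−1, incubated at 35 °C and read at 72 h. MIC80 is the lowest concentration giving ≥80% growth inhibition versus growth control. Median of five replicates, plus geometric mean.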

[3] = test system: Trichophyton mentagrophytes; test: Antifungal activity against Trichophyton mentagrophytes DSM 4870 after 72 hrs by CLSI broth microdilution method; details: DSM 4870, 72 h; how it was run: as §2
[4] = test system: Candida albicans; test: Ratio of fluconazole MIC to compound MIC for Candida albicans PMC 1042R after 48 hrs by CLSI broth microdilution method
[5] = test system: Nannizzia gypsea; test: Antifungal activity against Microsporum gypseum PMC 7303 after 72 hrs by CLSI broth microdilution method; details: PMC 7303, 72 h; how it was run: as §2
[6] = test system: Candida albicans; test: Antifungal activity against Candida albicans ATCC 10261 after 48 hrs by CLSI broth microdilution method; details: ATCC 10261, 48 h
How it was run: (§3)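 Yeast CLSI broth microdilution (M27-A3). Compounds dissolved in DMSO at 100× the top test concentration, then diluted as serial two-fold dilutions in RPMI 1640 to final 0.125–64. Inoculum was 1.0–1.5 × 10^3 cells mL−1, incubated at 35 °C and read for growth at 48 h. MIC is the lowest concentration giving ≥50% growth inhibition versus growth control. Reported as the median of five replicates and as the geometric mean.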

[7] = test system: Trichophyton mentagrophytes; test: Antifungal activity against Trichophyton mentagrophytes PMC 6552 after 72 hrs by CLSI broth microdilution method; details: PMC 6552, 72 h; how it was run: as §2
[8] = test system: Nakaseomyces glabratus; test: Ratio of fluconazole MIC to compound MIC for Candida glabrata PMC 0851R after 48 hrs by CLSI broth microdilution method
[9] = test system: Cryptococcus neoformans; test: Antifungal activity against Cryptococcus neoformans PMC 2115 after 72 hrs by CLSI broth microdilution method; details: PMC 2115, 72 h; how it was run: as §1
[10] = test system: Candida albicans; test: Antifungal activity against Candida albicans ATCC 24433 after 48 hrs by CLSI broth microdilution method; details: ATCC 24433, 48 h; how it was run: as §3
[11] = test system: Nakaseomyces glabratus; test: Ratio of fluconazole MIC to compound MIC for Candida glabrata PMC 0853R after 48 hrs by CLSI broth microdilution method
[12] = test system: Nakaseomyces glabratus; test: Antifungal activity against Candida glabrata PMC 0850R after 48 hrs by CLSI broth microdilution method; how it was run: as §3
[13] = test system: Pichia kudriavzevii; test: Antifungal activity against Candida krusei DSM 6128 after 48 hrs by CLSI broth microdilution method; details: DSM 6128, 48 h; how it was run: as §3
[14] = test system: Nakaseomyces glabratus; test: Ratio of fluconazole MIC to compound MIC for Candida glabrata PMC 0850R after 48 hrs by CLSI broth microdilution method
[15] = test system: Cryptococcus neoformans; test: Antifungal activity against Cryptococcus neoformans PMC 2123 after 72 hrs by CLSI broth microdilution method; details: PMC 2123, 72 h; how it was run: as §1
[16] = test system: Candida albicans; test: Ratio of fluconazole MIC to compound MIC for Candida albicans PMC 1040R after 48 hrs by CLSI broth microdilution method
[17] = test system: Trichophyton mentagrophytes; test: Antifungal activity against Trichophyton mentagrophytes PMC 6509 after 72 hrs by CLSI broth microdilution method; details: PMC 6509, 72 h; how it was run: as §2
[18] = test system: Nakaseomyces glabratus; test: Antifungal activity against Candida glabrata PMC 0851R after 48 hrs by CLSI broth microdilution method; how it was run: as §3
[19] = test system: Nannizzia gypsea; test: Antifungal activity against Microsporum gypseum PMC 7331 after 72 hrs by CLSI broth microdilution method; details: PMC 7331, 72 h; how it was run: as §2
[20] = test system: Cryptococcus neoformans; test: Antifungal activity against Cryptococcus neoformans PMC 2111 after 72 hrs by CLSI broth microdilution method; details: PMC 2111, 72 h; how it was run: as §1
[21] = test system: Pichia kudriavzevii; test: Antifungal activity against Candida krusei PMC 0613 after 48 hrs by CLSI broth microdilution method; details: PMC 0613, 48 h; how it was run: as §3
[22] = test system: Nakaseomyces glabratus; test: Antifungal activity against Candida glabrata PMC 0853R after 48 hrs by CLSI broth microdilution method; how it was run: as §3
[23] = test system: Candida albicans; test: Antifungal activity against Candida albicans ATCC 20891 after 48 hrs by CLSI broth microdilution method; details: ATCC 20891, 48 h; how it was run: as §3
[24] = test system: Candida tropicalis; test: Antifungal activity against Candida tropicalis DSM 11953 after 48 hrs by CLSI broth microdilution method; details: DSM 11953, 48 h; how it was run: as §3
[25] = test system: Candida albicans; test: Antifungal activity against Candida albicans PMC 1042R after 48 hrs by CLSI broth microdilution method; how it was run: as §3
[26] = test system: Candida albicans; test: Ratio of fluconazole MIC to compound MIC for Candida albicans PMC 1041R after 48 hrs by CLSI broth microdilution method
[27] = test system: Candida albicans; test: Antifungal activity against Candida albicans ATCC 3153 after 48 hrs by CLSI broth microdilution method; details: ATCC 3153, 48 h; how it was run: as §3
[28] = test system: Candida albicans; test: Antifungal activity against Candida albicans PMC 1011 after 48 hrs by CLSI broth microdilution method; details: PMC 1011, 48 h; how it was run: as §3
[29] = test system: Candida albicans; test: Antifungal activity against Candida albicans ATCC 76615 after 48 hrs by CLSI broth microdilution method; details: ATCC 76615, 48 h; how it was run: as §3
[30] = test system: Candida parapsilosis; test: Antifungal activity against Candida parapsilosis ATCC 22019 after 48 hrs by CLSI broth microdilution method; details: Lodderomyces parapsilosis, ATCC 22019, 48 h; how it was run: as §3
[31] = test system: Candida tropicalis; test: Antifungal activity against Candida tropicalis PMC 0910 after 48 hrs by CLSI broth microdilution method; details: PMC 0910, 48 h; how it was run: as §3
[32] = test system: Nakaseomyces glabratus; test: Ratio of fluconazole MIC to compound MIC for Candida glabrata PMC 0852R after 48 hrs by CLSI broth microdilution method
[33] = test system: Trichophyton mentagrophytes; test: Antifungal activity against Trichophyton mentagrophytes PMC 6515 after 72 hrs by CLSI broth microdilution method; details: PMC 6515, 72 h; how it was run: as §2
[34] = test system: Candida albicans; test: Antifungal activity against Candida albicans PMC 1041R after 48 hrs by CLSI broth microdilution method; how it was run: as §3
[35] = test system: Cryptococcus neoformans; test: Antifungal activity against Cryptococcus neoformans PMC 2102 after 72 hrs by CLSI broth microdilution method; details: PMC 2102, 72 h; how it was run: as §1
[36] = test system: Cryptococcus neoformans; test: Antifungal activity against Cryptococcus neoformans PMC 2107 after 72 hrs by CLSI broth microdilution method; details: PMC 2107, 72 h; how it was run: as §1
[37] = test system: Nakaseomyces glabratus; test: Antifungal activity against Candida glabrata PMC 0807 after 48 hrs by CLSI broth microdilution method; details: PMC 0807, 48 h; how it was run: as §3
[38] = test system: Nakaseomyces glabratus; test: Antifungal activity against Candida glabrata PMC 0852R after 48 hrs by CLSI broth microdilution method; how it was run: as §3
[39] = test system: Candida albicans; test: Antifungal activity against Candida albicans ATCC 90028 after 48 hrs by CLSI broth microdilution method; details: ATCC 90028, 48 h; how it was run: as §3
[40] = test system: Cryptococcus neoformans; test: Antifungal activity against Cryptococcus neoformans PMC 2136 after 72 hrs by CLSI broth microdilution method; details: PMC 2136, 72 h; how it was run: as §1
[41] = test system: Nannizzia gypsea; test: Antifungal activity against Microsporum gypseum DSM 3824 after 72 hrs by CLSI broth microdilution method; details: DSM 3824, 72 h; how it was run: as §2
[42] = test system: Nakaseomyces glabratus; test: Antifungal activity against Candida glabrata PMC 0805 after 48 hrs by CLSI broth microdilution method; details: PMC 0805, 48 h; how it was run: as §3
[43] = test system: Candida parapsilosis; test: Antifungal activity against Candida parapsilosis DSM 11224 after 48 hrs by CLSI broth microdilution method; details: Lodderomyces parapsilosis, DSM 11224, 48 h; how it was run: as §3
[44] = test system: Candida albicans; test: Antifungal activity against Candida albicans ATCC 10231 after 48 hrs by CLSI broth microdilution method; details: ATCC 10231, 48 h; how it was run: as §3
[45] = test system: Cryptococcus neoformans; test: Antifungal activity against Cryptococcus neoformans PMC 2103 after 72 hrs by CLSI broth microdilution method; details: PMC 2103, 72 h; how it was run: as §1
[46] = test system: Trichophyton mentagrophytes; test: Antifungal activity against Trichophyton mentagrophytes PMC 6531 after 72 hrs by CLSI broth microdilution method; details: PMC 6531, 72 h; how it was run: as §2
[47] = test system: Candida albicans; test: Antifungal activity against Candida albicans PMC 1040R after 48 hrs by CLSI broth microdilution method; how it was run: as §3

O=C(Nc1ccc(N2CCN(c3ccc(Cl)cc3)CC2)cc1)O[C@@H](Cn1ccnc1)c1ccc(F)cc1
MIC50 [1]: 0.125 µg/mL (≈ 0.24 µM)
MIC80 [2]: 4 µg/mL (≈ 7.69 µM)
MIC80 [3]: 4 µg/mL (≈ 7.69 µM)
Ratio [4]: 15
MIC80 [5]: 2 µg/mL (≈ 3.85 µM)
MIC50 [6]: 0.125 µg/mL (≈ 0.24 µM)
MIC80 [7]: 2 µg/mL (≈ 3.85 µM)
Ratio [8]: 15
MIC50 [9]: 0.25 µg/mL (≈ 0.481 µM)
MIC50 [10]: 0.5 µg/mL (≈ 0.962 µM)
Ratio [11]: 15
MIC50 [12]: 0.25 µg/mL (≈ 0.481 µM)
MIC50 [13]: 0.5 µg/mL (≈ 0.962 µM)
Ratio [14]: 15
MIC50 [15]: 0.25 µg/mL (≈ 0.481 µM)
Ratio [16]: 15
MIC80 [17]: 4 µg/mL (≈ 7.69 µM)
MIC50 [18]: 64 µg/mL (≈ 123 µM)
MIC80 [19]: 4 µg/mL (≈ 7.69 µM)
MIC50 [20]: 0.5 µg/mL (≈ 0.962 µM)
MIC50 [21]: 0.0625 µg/mL (≈ 0.12 µM)
MIC50 [22]: 2 µg/mL (≈ 3.85 µM)
MIC50 [23]: 0.0625 µg/mL (≈ 0.12 µM)
MIC50 [24]: 0.25 µg/mL (≈ 0.481 µM)
MIC50 [25]: 1 µg/mL (≈ 1.92 µM)
Ratio [26]: 15
MIC50 [27]: 0.5 µg/mL (≈ 0.962 µM)
MIC50 [28]: 0.0625 µg/mL (≈ 0.12 µM)
MIC50 [29]: 0.5 µg/mL (≈ 0.962 µM)
MIC50 [30]: 0.125 µg/mL (≈ 0.24 µM)
MIC50 [31]: 2 µg/mL (≈ 3.85 µM)
Ratio [32]: 15
MIC80 [33]: 4 µg/mL (≈ 7.69 µM)
MIC50 [34]: 0.5 µg/mL (≈ 0.962 µM)
MIC50 [35]: 0.25 µg/mL (≈ 0.481 µM)
MIC50 [36]: 0.25 µg/mL (≈ 0.481 µM)
MIC50 [37]: 0.25 µg/mL (≈ 0.481 µM)
MIC50 [38]: 2 µg/mL (≈ 3.85 µM)
MIC50 [39]: 0.125 µg/mL (≈ 0.24 µM)
MIC50 [40]: 0.0625 µg/mL (≈ 0.12 µM)
MIC80 [41]: 2 µg/mL (≈ 3.85 µM)
MIC50 [42]: 0.0625 µg/mL (≈ 0.12 µM)
MIC50 [43]: 0.0625 µg/mL (≈ 0.12 µM)
MIC50 [44]: 0.25 µg/mL (≈ 0.481 µM)
MIC50 [45]: 0.06 µg/mL (≈ 0.115 µM)
MIC80 [46]: 4 µg/mL (≈ 7.69 µM)
MIC50 [47]: 64 µg/mL (≈ 123 µM)
